FN deposition inh = fibronectin deposition inhibition; inhibition, % at 12.6 µM; 350,000 tested, 0.086% active; AH1F fibroblasts, Alexa488-fibronectin deposition fluorescence, overnight;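 active = mean inhibition across replicates of 30% or more, regardless of how many single replicates reach that level; inconclusive = mean under 30% yet at least half of replicates reach 30%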;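 note: positive control wells lacked labelled fibronectin entirely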
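Schedule: 1 h cell adhesion before compound, then overnight fibronectin incubation; test system: AH1F fibroblast monolayer depositing Alexa488-labelled fibronectin into matrix; quantity: 10000 AH1F cells per well; probe or stimulus: fluorescent fibronectin at 24 nM final; signal: fluorescence, ex 485 nm, em 525 nm; evaluation: percent inhibition as loss of matrix-bound fibronectin fluorescence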
DENV2 CPE rescue = DENV2-induced cell death inhibition; AID 651640; CPE inhibition, % at 9.99 µM; DENV2-infected cells, cytopathic effect rescue, plate reader; 350,000 tested, 1.7% active; in the data active = CPE inhibition above about 20%, passing the limit was not always enough; inconclusive = no clear call, values can overlap the other calls; tested in BHK-21 cells;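 note: 0% = median of neutral control wells and 100% = median of positive control wells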
XiGFP reactiv = activators of X-chromosome reactivation in mouse fibroblasts. XiGFP mouse fibroblasts, % GFP-positive cells imaging, 3 d; cells co-treated with 5-aza-dC sensitizer; scaled so ellipticine positive control = 100%. activation, % at 7.58 µM. 360,000 tested, 0.055% active. AID 743238;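 active = mean normalized replicate activation at least 10% and every replicate at or above 10%; inconclusive = only one of the two criteria met; inactive = mean below 10% and not all replicates reach 10%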;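 note: 0% = median of on-plate neutral control wells and 100% = ellipticine 6 µM median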
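System: XiGFP fibroblasts, SV40-immortalized. Medium: DMEM plus 5-aza-dC sensitizer. Doses: single point. Timing: 3 d treatment, 15 min room-temperature fixation. Control set: ellipticine 6 µM.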
ARNT TACC3 PPI = ARNT/TACC3 interaction disruption; Q9Y6A5; AlphaScreen His-ARNT PAS-B/GST-TACC3 binding, luminescence; TACC3 fragment carries E629A point mutation; inhibition, % at 9.99 µM; 390,000 tested, 0.66% active; AID 623870;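 active = mean inhibition of replicates at least 50% and at least half of replicates each reaching 50%; inconclusive = half or more replicates reach 50% but mean below 50%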;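 note: 0% = complete ARNT plus TACC3 wells and 100% = ARNT alone without TACC3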
SIRT5 inh = blocks human SIRT5 desuccinylation of peptide. 330,000 tested, 1.1% active. Q9NXA8. Purified SirT5, succinyl-peptide AMC, trypsin-coupled fluorescence. inhibition, % at 15 µM; in the data active = inhibition above about 15%; inconclusive = no clear call, values can overlap the other calls
Target sequence (Q9NXA8 whole entry, looked up): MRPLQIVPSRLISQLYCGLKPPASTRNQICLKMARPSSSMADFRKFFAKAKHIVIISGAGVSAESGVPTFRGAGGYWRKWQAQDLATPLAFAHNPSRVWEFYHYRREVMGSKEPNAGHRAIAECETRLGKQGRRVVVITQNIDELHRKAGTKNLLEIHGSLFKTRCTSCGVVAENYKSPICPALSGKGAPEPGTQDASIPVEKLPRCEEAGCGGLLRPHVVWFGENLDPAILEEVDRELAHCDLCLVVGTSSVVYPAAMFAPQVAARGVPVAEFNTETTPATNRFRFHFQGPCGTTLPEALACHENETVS
FGF22 binding = shifts melting point of recombinant human FGF22 | Q9HCT0 | activity (Tm shift, normalised), % at 9.99 µM | 340,000 tested, 1.5% active | AID 651658 | recombinant FGF22 thermal shift, SYPRO orange fluorescence; percent of sucrose octasulfate shift, DMSO zero;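 active = mean Tm shift, scaled 0 neutral to 100 positive control, at about 1.3% or above, every replicate too, limit read from the data; inconclusive = no clear call, values can overlap the other calls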
Target sequence (Q9HCT0 whole entry, looked up): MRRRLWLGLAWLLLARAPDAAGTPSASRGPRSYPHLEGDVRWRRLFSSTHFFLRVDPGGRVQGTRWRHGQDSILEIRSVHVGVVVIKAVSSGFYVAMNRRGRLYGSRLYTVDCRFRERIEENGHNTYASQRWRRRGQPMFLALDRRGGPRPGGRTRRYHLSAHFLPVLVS
Starred values were filed as active, the others as inactive; ! = not confirmed by another sample. Shown are actives, neighbours in structure and some others; about 3.8% of the full set was active somewhere.

`Cc1ccc(S(=O)(=O)N[C@@H]2CC[C@H](CCNC(=O)C3CCCCC3)O[C@@H]2CO)cc1` gave DENV2 CPE rescue 0.6, XiGFP reactiv -0.3, ARNT TACC3 PPI -19.7, SIRT5 inh 2.6 and FGF22 binding -0.1.
For CCCN[C@@H]1C(=O)N2C(C(=O)OCCC)=C(C)CS[C@H]12 the results were FN deposition inh 12.7, DENV2 CPE rescue 72.1*, XiGFP reactiv 0.1, ARNT TACC3 PPI -0.8, SIRT5 inh 0.8 and FGF22 binding -0.1.
Screening CCC(=O)Nc1ccc2c(c1)C(=O)N(C)C[C@@H](OC)[C@@H](C)CN(C(C)=O)[C@@H](C)CO2 returned FN deposition inh 11.5, DENV2 CPE rescue 31.9*, XiGFP reactiv 0.3, ARNT TACC3 PPI 14.1, SIRT5 inh 2.7 and FGF22 binding -0.1.
For CCCCOc1ccc(C(=O)Nc2ccc(CN3CCOCC3)cc2)cc1 the results were FN deposition inh -10.4, DENV2 CPE rescue inconclusive, XiGFP reactiv 0.0, ARNT TACC3 PPI 10.3, SIRT5 inh 28.8* and FGF22 binding -0.1.
`C[C@@H]1CN([C@H](C)CO)C(=O)c2cccc(NC(=O)NC3CCCCC3)c2O[C@@H]1CN(C)Cc1ccc(Oc2ccccc2)cc1` gave FN deposition inh 3.7, DENV2 CPE rescue -1.7, XiGFP reactiv -0.8, ARNT TACC3 PPI 13.2, SIRT5 inh 19.7* and FGF22 binding -0.3.
`COc1cccc(C(=O)Nc2ccc(C(F)(F)F)n(C)c2=O)c1` gave DENV2 CPE rescue -5.1, XiGFP reactiv 0.1, SIRT5 inh 20.3* and FGF22 binding -0.1.
`CCC(=O)Nc1ccc2c(c1)C(=O)N(C)[C@H]1CC[C@@H](CC(=O)Nc3cccc(OC)c3)O[C@@H]1CO2` gave DENV2 CPE rescue 11.0, XiGFP reactiv 0.3, ARNT TACC3 PPI -4.1, SIRT5 inh -2.2 and FGF22 binding -0.3.
`COc1cccc(/C=N/Nc2nc3ccccc3n3cnnc23)c1O` gave FN deposition inh 11.9, DENV2 CPE rescue 3.7, XiGFP reactiv -0.1, ARNT TACC3 PPI 84.9*, SIRT5 inh -0.4 and FGF22 binding 0.8.
For CCOC(=O)c1cnc(Cc2ccccc2)[nH]c1=O the results were FN deposition inh -2.0, DENV2 CPE rescue -1.0, XiGFP reactiv 0.4, ARNT TACC3 PPI -13.9, SIRT5 inh -1.9 and FGF22 binding 0.2.
COc1ccccc1CNC(=O)C[C@@H]1CC[C@H]2[C@@H](COC[C@@H](O)CN2C(=O)Nc2ccc(C(F)(F)F)cc2)O1 was read as FN deposition inh -15.4, DENV2 CPE rescue -13.4, XiGFP reactiv 0.0, ARNT TACC3 PPI -4.1, SIRT5 inh 0.1 and FGF22 binding 0.0.
For C[C@H](CO)N1C[C@H](C)[C@@H](CN(C)C(=O)NC2CCCCC2)Oc2ccc(NS(=O)(=O)c3cccs3)cc2C1=O the results were FN deposition inh -2.5, DENV2 CPE rescue -4.7, XiGFP reactiv -1.1, ARNT TACC3 PPI 1.1, SIRT5 inh 16.4*! and FGF22 binding -0.8.
C[C@H](CO)N1C[C@H](C)[C@H](CN(C)C(=O)Nc2ccc(F)cc2)OCCCC[C@H](C)Oc2ccc(NS(=O)(=O)c3ccc(Cl)cc3)cc2C1=O was read as FN deposition inh -2.7, DENV2 CPE rescue 6.4, XiGFP reactiv 0.6, ARNT TACC3 PPI -6.0 and SIRT5 inh 1.8.
COCC(=O)Nc1ccc2c(c1)[C@H]1C[C@@H](CC(=O)O)O[C@@H](CO)[C@H]1O2 was read as DENV2 CPE rescue 42.6*, XiGFP reactiv 0.5 and SIRT5 inh -2.6.
`CC[C@]12c3[nH]c4cc(-c5ccco5)ccc4c3CCN1C(=O)[C@@H](CC(=O)NC(C)(C)C)C[C@@H]2C(=O)N1CCN(C(=O)C2CC2)CC1` gave FN deposition inh -12.6, DENV2 CPE rescue 43.3*, XiGFP reactiv -0.1, ARNT TACC3 PPI 11.6, SIRT5 inh -4.3 and FGF22 binding -0.1.
For CNC[C@H]1Oc2c(NC(=O)C3CCOCC3)cccc2C(=O)N([C@@H](C)CO)C[C@H]1C the results were FN deposition inh -3.4, DENV2 CPE rescue 0.3, XiGFP reactiv -0.2, ARNT TACC3 PPI -12.5, SIRT5 inh 2.4 and FGF22 binding 0.1.
For CN1/C(=C\C(=O)c2cccc(S(=O)(=O)N3CCCCC3)c2)C(C)(C)c2ccccc21 the results were FN deposition inh -3.0, DENV2 CPE rescue -2.4, XiGFP reactiv 0.0, ARNT TACC3 PPI -49.3, SIRT5 inh -0.2 and FGF22 binding 43.0*.
Screening O=C(C[C@H]1C=C[C@H](NC(=O)C2CCOCC2)[C@@H](CO)O1)NCC1CCCCC1 returned FN deposition inh -1.2, DENV2 CPE rescue 2.5, XiGFP reactiv 0.3, ARNT TACC3 PPI 0.9, SIRT5 inh -3.1 and FGF22 binding 0.3.
`C[C@H](CO)N1C[C@H](C)[C@H](CN(C)Cc2ccccc2)OCCCC[C@H](C)Oc2ccc(NC(=O)NC3CCCCC3)cc2C1=O` gave DENV2 CPE rescue 29.2*, XiGFP reactiv -0.9, ARNT TACC3 PPI 3.9, SIRT5 inh 7.0 and FGF22 binding -0.4.
For C[C@H](CO)N1C[C@H](C)[C@@H](CN(C)C(=O)Nc2ccc(F)cc2)Oc2c(NC(=O)C3CC3)cccc2C1=O the results were DENV2 CPE rescue 3.6, XiGFP reactiv 0.1, ARNT TACC3 PPI 12.8, SIRT5 inh 0.0 and FGF22 binding 0.6.
CN(C)C(=O)C[C@@H]1CC[C@H](NC(=O)C2CC2)[C@H](CO)O1 was read as FN deposition inh -16.2, DENV2 CPE rescue 2.2, XiGFP reactiv 0.7, ARNT TACC3 PPI -7.2, SIRT5 inh -3.5 and FGF22 binding -0.1.
Screening C[C@@H]1CN([C@@H](C)CO)C(=O)Cc2cc(NC(=O)Nc3ccccc3)ccc2O[C@H]1CN(C)S(=O)(=O)c1ccc(F)cc1 returned DENV2 CPE rescue -3.7, XiGFP reactiv -0.2, ARNT TACC3 PPI -3.3, SIRT5 inh 17.7* and FGF22 binding 0.0.
`O=C(CCN1C(=O)/C(=C/c2ccc3c(c2)OCO3)SC1=S)Nc1cccc(C(=O)O)c1` gave FN deposition inh 0.6, DENV2 CPE rescue -2.6, XiGFP reactiv 0.2, ARNT TACC3 PPI -6.6, SIRT5 inh 17.3* and FGF22 binding 0.1.
Screening CN1/C(=C/C(=S)NC(=O)C2CCC2)C(C)(C)c2ccccc21 returned DENV2 CPE rescue -4.5, XiGFP reactiv 0.0, ARNT TACC3 PPI 1.9, SIRT5 inh 15.0* and FGF22 binding 0.2.
Screening CNC(=O)C[C@H]1CC[C@@H]2[C@H](COc3ccc(NC(=O)c4ccc(OC)cc4)cc3C(=O)N2C)O1 returned FN deposition inh 0.3, DENV2 CPE rescue 7.6, XiGFP reactiv 0.0, ARNT TACC3 PPI 10.5, SIRT5 inh -0.1 and FGF22 binding 0.1.
For O=C(C[C@@H]1CC[C@H](NC(=O)c2cccnc2)[C@@H](CO)O1)NCc1ccncn1 the results were DENV2 CPE rescue 4.1, XiGFP reactiv 0.3, ARNT TACC3 PPI -10.0, SIRT5 inh -2.1 and FGF22 binding 0.0.
CCN(c1ccccc1)c1cc(C)nc2nc(C)nn12 was read as FN deposition inh -40.5, DENV2 CPE rescue -1.9, XiGFP reactiv 0.2, ARNT TACC3 PPI -3.1, SIRT5 inh 1.5 and FGF22 binding -0.2.
For COc1ccc(S(=O)(=O)Nc2ccc3c(c2)CC(=O)N([C@H](C)CO)C[C@@H](C)[C@@H](CN(C)S(=O)(=O)c2ccc(Cl)cc2)O3)cc1 the results were DENV2 CPE rescue 8.9, XiGFP reactiv 0.4, ARNT TACC3 PPI 24.7, SIRT5 inh 7.3 and FGF22 binding -0.5.
